From ChEMBL document CHEMBL4699410, “Discovery, SAR study and ADME properties of methyl 4-amino-3-cyano-1-(2-benzyloxyphenyl)-1H-pyrazole-5-carboxylate as an HIV-1 replication inhibitor” (RSC Med Chem, 2020)
pEC50, pIC50: −log10 of the molar value. Converted amounts (≈) assume the structure as drawn. The source made the active and inactive calls. The calls are words filed in the database; no cut-off is given here.

Columns and labels:
[1] = system: Human immunodeficiency virus 1; assay: (§1) Antiviral activity against HIV1 LAI infected in human HeLa-P4 cells harboring a stably integrated LTR-linked LacZ reporter gene assessed as inhibition of viral replication at 50 uM preincubated with cells for 2 hrs followed by viral infection and measured after 48 hrs of compound challenge by CPRG based beta-galactosidase assay relative to control; format: functional; conditions: Human immunodeficiency virus 1, LAI, HeLaP4
How it was run: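 Single-concentration screen: HeLa P4 cells (stably integrated LTR–LacZ reporter) infected with HIV-1 Laï and incubated 48 h with compound at 50 µM; zidovudine as positive control.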

[2] = Cytotoxicity against human HeLa-P4 cells at 50 uM […] by MTS assay relative to control; format: cell-based; conditions: hela p4, 50 µM
[3] = system: Human immunodeficiency virus 1; assay: as §1, with “replication” for “replication at 50 uM”, “assay” for “assay relative to control”; format: functional, organism-based; conditions: for pEC50: Human immunodeficiency virus 1, LAI, HeLaP4, read-out: EC50; for EC50: hela p4
[4] = system: Human immunodeficiency virus 1; assay: Antiviral activity against HIV1 LAI infected in human MT2 cells assessed as suppression of viral replication up to 50 uM pre-incubated with cells for 2 hr before viral infection and measured after 3 days of cultivation by RT-PCR analysis; format: functional, organism-based; conditions: dose microM <=50, time 3.0 day
[5] = Thermodynamic solubility of compound in PBS at pH 7.4 incubated for 24 hrs under shaking condition by HPLC analysis; format: physicochemical; conditions: read-out: Therm_solubility
[6] = Octanol/water partition coefficient, logD of the compound at pH 7.4 by shake flask method; format: physicochemical
[7] = Plasma protein binding in mouse at 1 uM incubated for 4 hrs by rapid equilibrium dialysis method; format: ADME, cell-free; conditions: read-out: PPB (converted)
[8] = Metabolic stability in CD1 mouse liver microsomes assessed as half life of compound at 1 uM and measured up to 60 mins in presence of NADPH by LC-MS analysis; format: ADME, Microsome
[9] = Stability in CD-1 mouse plasma assessed as parent compound remaining at 1 uM measured up to 60 mins by LC-MS/MS analysis; format: ADME, cell-free; conditions: read-out: Stabilty
[10] = Cmax in iv dosed mouse plasma measured after 10 mins; format: ADME, organism-based; set-up: route intravenous, time 10 min
[11] = Cmax in po dosed mouse plasma measured after 10 mins; format: ADME, organism-based; set-up: route oral, time 10 min
[12] = target: Human immunodeficiency virus type 1 reverse transcriptase (Human immunodeficiency virus 1, UniProt Q72547); assay: Inhibition of wild-type recombinant HIV-1 subtype B reverse transcriptase p66/p51 heterodimer expressed in Escherichia coli using calf thymus DNA and [3H]-deoxythymidine 5'-triphophaste as substrate measured after 15 mins by liquid scintillation counting method
How it was run: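 Inhibition measured with subtype B wild-type HIV-1 RT in an in vitro susceptibility assay; nevirapine and AZT as positive controls.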

[13] = system: Human immunodeficiency virus 1; assay: Inhibition of recombinant HIV1 integrase mediated strand transfer activity at 0.1 to 333 uM in presence of U5A/U5B2 and [gamma-32P]ATP; conditions: dose microM 0.1-333
How it was run: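 HIV-1 integrase strand-transfer reaction run with increasing inhibitor concentrations from 100 nM to 333 µM, with raltegravir as positive control, and the strand-transfer efficiency was measured.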

COC(=O)c1c2nc(-c3cccc(Br)c3)cc(N)c2nn1-c1cccc(OC)c1
inhibition at 50 µM [1]: 54% | Activity [2]: 2%

COC(=O)c1c(N)c(C#N)nn1-c1ccccc1
inhibition at 50 µM [1]: < 30% | Activity [2]: 7%

COC(=O)c1c(N)c(C#N)nn1-c1ccc(Br)cc1
inhibition at 50 µM [1]: 67% | Activity [2]: > 15%

COC(=O)c1c(N)c(C#N)nn1-c1ccc(C(=O)OC(C)(C)C)cc1
inhibition at 50 µM [1]: 47% | Activity [2]: 14%

COC(=O)c1c(N)c(C#N)nn1-c1cccc(F)c1
inhibition at 50 µM [1]: 48% | Activity [2]: 0%

COC(=O)c1c(N)c(C#N)nn1-c1ccc(F)cc1
inhibition at 50 µM [1]: < 30% | Activity [2]: 6%

COC(=O)c1c(N)c(C#N)nn1-c1ccccc1OCc1ccccc1
inhibition at 50 µM [1]: 63% | Activity [2]: 9% | pEC50 [3]: 4.71 | EC50 [3]: Dose-dependent effect | Activity [4]: Active | solubility thermodynamic at 24 h [5]: 9.6 µM (≈ 3.34 µg/mL) | logD [6]: 3.69 | fraction unbound at 4 h, 1 µM [7]: 0.05 | half-life at 1 µM [8]: 3 min | remaining at 1 h, 1 µM [9]: 100% | Cmax [10]: 238 ng/mL | Cmax [11]: 18 ng/mL | pIC50 [12]: < 3.00 | inhibition [13]: inactive

COC(=O)c1c(N)c(C#N)nn1-c1ccc(C(F)(F)F)cc1
inhibition at 50 µM [1]: < 30% | Activity [2]: 14%

COC(=O)c1c(N)c(C#N)nn1-c1ccccc1C(=O)OC(C)(C)C
inhibition at 50 µM [1]: < 30% | Activity [2]: 2.8%

COC(=O)c1c(N)c(C#N)nn1-c1ccc([N+](=O)[O-])cc1
inhibition at 50 µM [1]: 43% | Activity [2]: 0%

C[C@H](Cn1cnc2c(N)ncnc21)OCP(=O)(O)O [TENOFOVIR ANHYDROUS]
pEC50 [3]: 4.88

C#Cc1ccccc1-n1nc(C#N)c(N)c1C(=O)OC
inhibition at 50 µM [1]: < 30% | Activity [2]: 7%

COC(=O)c1c(N)c(C#N)nn1-c1cccc(OCc2ccccc2)c1
inhibition at 50 µM [1]: 65% | Activity [2]: 11% | pEC50 [3]: 4.82 | EC50 [3]: Dose-dependent effect | Activity [4]: Active | solubility thermodynamic at 24 h [5]: 1.03 µM (≈ 0.359 µg/mL) | logD [6]: 3.84 | half-life at 1 µM [8]: 4.6 min | remaining at 1 h, 1 µM [9]: 100% | Cmax [10]: 241 ng/mL

C#Cc1cccc(-n2nc(C#N)c(N)c2C(=O)OC)c1
inhibition at 50 µM [1]: < 30% | Activity [2]: 14%

COC(=O)c1c(N)c(C#N)nn1-c1cccc(C(=O)OC(C)(C)C)c1
inhibition at 50 µM [1]: 36% | Activity [2]: 0%

COC(=O)c1c(N)c(C#N)nn1-c1ccccc1I
inhibition at 50 µM [1]: < 30% | Activity [2]: > 15%

COC(=O)c1c(N)c(C#N)nn1-c1ccccc1F
inhibition at 50 µM [1]: < 30% | Activity [2]: 3.6%

COC(=O)c1c(N)c(C#N)nn1-c1ccccc1[N+](=O)[O-]
inhibition at 50 µM [1]: 42% | Activity [2]: 0%

COC(=O)c1c(N)c(C#N)nn1-c1ccccc1OC
inhibition at 50 µM [1]: < 30% | Activity [2]: 9.2%

COC(=O)c1c(N)c(C#N)nn1-c1cccc(Cl)c1
inhibition at 50 µM [1]: < 30% | Activity [2]: 11%

COC(=O)c1c(N)c(C#N)nn1-c1ccccc1Br
inhibition at 50 µM [1]: 32% | Activity [2]: 4.8%

COC(=O)c1c(N)c(C#N)nn1-c1ccc(Cl)cc1
inhibition at 50 µM [1]: 56% | Activity [2]: > 15%

COC(=O)c1c(N)c(C#N)nn1-c1cccc(C(F)(F)F)c1
inhibition at 50 µM [1]: < 30% | Activity [2]: > 15%

COC(=O)c1c(N)c(C#N)nn1-c1cccc(OC)c1
inhibition at 50 µM [1]: < 30% | Activity [2]: 6%

COC(=O)c1c(N)c(C#N)nn1-c1ccc(OCc2ccccc2)cc1
inhibition at 50 µM [1]: < 30% | Activity [2]: 3.8%

COC(=O)c1c(N)c(C#N)nn1-c1ccc(OC)cc1
inhibition at 50 µM [1]: < 30% | Activity [2]: 14.6%

COC(=O)c1c(N)c(C#N)nn1-c1cccc(Br)c1
inhibition at 50 µM [1]: 42% | Activity [2]: 9%

COC(=O)c1c(N)c(C#N)nn1-c1cccc([N+](=O)[O-])c1
inhibition at 50 µM [1]: 47% | Activity [2]: 0%

COC(=O)c1c(N)c(C#N)nn1-c1ccccc1Cl
inhibition at 50 µM [1]: 30% | Activity [2]: 2.4%
